Experimental data as given in ChEMBL document CHEMBL4346684, “Synthesis and structure-bactericidal activity relationships of non-ketolides: 9-Oxime clarithromycin 11,12-cyclic carbonate featured with three-to eight-atom-length spacers at 3-OH” (Eur J Med Chem, 2019).
Values after ≈ are worked out from the molar mass of the structure shown.

Assays:
Type in all cases: functional
[1] = test system: Streptococcus pneumoniae; experiment: Antimicrobial activity against erythromycin-susceptible Streptococcus pneumoniae ATCC 49619 incubated in CAMHB medium for 20 to 24 hrs by two-fold microbroth dilution method
[2] = test system: Staphylococcus aureus; experiment: Bactericidal activity against inducibly erythromycin-resistant and methicillin resistant Staphylococcus aureus PU32 expressing i-ermA assessed as reduction in colony formation incubated in CAMHB medium for 20 hrs followed by 24 hrs subculturing in the medium without test compound
[3] = test system: Haemophilus influenzae; experiment: Bactericidal activity against azithromycin-susceptible Haemophilus influenzae ATCC 49247 assessed as reduction in colony formation incubated in HTM broth medium for 20 to 24 hrs followed by 24 hrs subculturing in the medium without test compound
[4] = test system: Streptococcus pneumoniae; experiment: Bactericidal activity against erythromycin-susceptible Streptococcus pneumoniae ATCC 49619 assessed as reduction in colony formation incubated in CAMHB medium for 20 to 24 hrs followed by 24 hrs subculturing in the medium without test compound
[5] = test system: Haemophilus influenzae; experiment: Ratio of MBC to MIC for azithromycin-susceptible Haemophilus influenzae ATCC 49247
[6] = test system: Streptococcus pneumoniae; experiment: Ratio of MBC to MIC for erythromycin-susceptible Streptococcus pneumoniae ATCC 49619
[7] = test system: Staphylococcus aureus; experiment: Antimicrobial activity against inducibly erythromycin-resistant and methicillin resistant Staphylococcus aureus PU32 expressing i-ermA incubated in CAMHB medium for 20 hrs by two-fold microbroth dilution method; settings: PU32, 20 h
Summary of the method: (§1)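 Purified fresh Staphylococcus isolate at about 5×10^5 CFU/ml final in CAMHB, 35 °C for 20 h. Each run included ATCC strains and reference antibiotics as QC, plus an antibiotic-free growth control.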

[8] = test system: Streptococcus pyogenes; experiment: Bactericidal activity against inducibly erythromycin resistant Streptococcus pyogenes 01-968 expressing i-ermA assessed as reduction in colony formation incubated in CAMHB medium for 20 to 24 hrs followed by 24 hrs subculturing in the medium without test compound
[9] = test system: Streptococcus pneumoniae; experiment: Bactericidal activity against mef-encoded erythromycin resistant Streptococcus pneumoniae PU09 assessed as reduction in colony formation incubated in CAMHB medium for 20 to 24 hrs followed by 24 hrs subculturing in the medium without test compound
[10] = test system: Staphylococcus aureus; experiment: Antimicrobial activity against constitutively erythromycin resistant and methicillin resistant Staphylococcus aureus PU20 expressing c-ermC incubated in CAMHB medium for 20 hrs by two-fold microbroth dilution method; settings: PU20, 20 h; summary of the method: as §1
[11] = test system: Staphylococcus aureus; experiment: Ratio of MBC to MIC for constitutively erythromycin resistant and methicillin-resistant Staphylococcus aureus PU20 expressing c-ermC
[12] = test system: Staphylococcus aureus; experiment: Bactericidal activity against constitutively erythromycin resistant and methicillin-resistant Staphylococcus aureus PU20 expressing c-ermC assessed as reduction in colony formation incubated in CAMHB medium for 20 hrs followed by 24 hrs subculturing in the medium without test compound
[13] = test system: Streptococcus pneumoniae; experiment: Antimicrobial activity against mef-encoded erythromycin resistant Streptococcus pneumoniae PU09 incubated in CAMHB medium for 20 to 24 hrs by two-fold microbroth dilution method
[14] = test system: Streptococcus pneumoniae; experiment: Ratio of MBC to MIC for mef-encoded erythromycin resistant Streptococcus pneumoniae PU09
[15] = test system: Streptococcus pyogenes; experiment: Antimicrobial activity against inducibly erythromycin resistant Streptococcus pyogenes 01-968 expressing i-ermA incubated in CAMHB medium for 20 to 24 hrs by two-fold microbroth dilution method
[16] = test system: Haemophilus influenzae; experiment: Antimicrobial activity against azithromycin-susceptible Haemophilus influenzae ATCC 49247 incubated in HTM broth medium for 20 to 24 hrs by two-fold microbroth dilution method
[17] = test system: Streptococcus pyogenes; experiment: Ratio of MBC to MIC for inducibly erythromycin resistant Streptococcus pyogenes 01-968 expressing i-ermA
[18] = test system: Moraxella catarrhalis; experiment: Ratio of MBC to MIC for erythromycin-susceptible Moraxella catarrhalis 13L332
[19] = test system: Moraxella catarrhalis; experiment: Bactericidal activity against erythromycin-susceptible Moraxella catarrhalis 13L332 assessed as reduction in colony formation incubated in CAMHB medium for 20 hrs followed by 24 hrs subculturing in the medium without test compound
[20] = test system: Moraxella catarrhalis; experiment: Antimicrobial activity against erythromycin-susceptible Moraxella catarrhalis 13L332 incubated in CAMHB medium for 20 hrs by two-fold microbroth dilution method; settings: 13L332, 20 h
Summary of the method: (§2)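 Clinical isolates and ATCC strains, purified by plate activation and used fresh; inoculum about 5×10^5 CFU/ml final. Grown in CAMHB at 35 °C for 20 h.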

[21] = test system: Staphylococcus aureus; experiment: Ratio of MBC to MIC for inducibly erythromycin-resistant and methicillin resistant Staphylococcus aureus PU32 expressing i-ermA
[22] = test system: Staphylococcus epidermidis; experiment: Antimicrobial activity against Staphylococcus epidermidis E1 incubated in CAMHB medium for 20 hrs by two-fold microbroth dilution method; settings: E1, 20 h; summary of the method: as §2
[23] = test system: Streptococcus pneumoniae; experiment: Antimicrobial activity against constitutively erythromycin resistant Streptococcus pneumoniae PU27 expressing c-erm incubated in CAMHB medium for 20 to 24 hrs by two-fold microbroth dilution method
Summary of the method: (§3)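 Purified fresh Streptococcus isolate at about 5×10^5 CFU/ml final in CAMHB with 5% horse serum, 35 °C for 20–24 h. […] Each run included ATCC strains and reference antibiotics as QC, plus an antibiotic-free growth control.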

[24] = test system: Staphylococcus aureus; experiment: Antimicrobial activity against inducibly erythromycin resistant Staphylococcus aureus PU64 expressing i-ermA incubated in CAMHB medium for 20 hrs by two-fold microbroth dilution method; settings: PU64, 20 h
Summary of the method: (§4)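 Purified fresh Staphylococcus isolate at about 5×10^5 CFU/ml final in CAMHB, 35 °C for 20 h. […] Each run included ATCC strains and reference antibiotics as QC, plus an antibiotic-free growth control.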

[25] = test system: Staphylococcus aureus; experiment: Antimicrobial activity against constitutively erythromycin resistant Staphylococcus aureus PU20 expressing c-ermC incubated in CAMHB medium for 20 hrs by two-fold microbroth dilution method; settings: PU20, 20 h; summary of the method: as §4
[26] = test system: Streptococcus pyogenes; experiment: Antimicrobial activity against constitutively erythromycin resistant Streptococcus pyogenes A2 expressing c-erm incubated in CAMHB medium for 20 to 24 hrs by two-fold microbroth dilution method; summary of the method: as §3
[27] = test system: Staphylococcus aureus; experiment: Antimicrobial activity against inducibly erythromycin-resistant Staphylococcus aureus PU32 expressing i-ermA incubated in CAMHB medium for 20 hrs by two-fold microbroth dilution method; settings: PU32, 20 h; summary of the method: as §4
[28] = test system: Staphylococcus aureus; experiment: Antimicrobial activity against erythromycin-susceptible Staphylococcus aureus ATCC 29213 incubated in CAMHB medium for 20 hrs by two-fold microbroth dilution method; settings: ATCC 29213, 20 h; summary of the method: as §2
[29] = test system: Streptococcus pyogenes; experiment: Antimicrobial activity against erythromycin-susceptible Streptococcus pyogenes A3 incubated in CAMHB medium for 20 to 24 hrs by two-fold microbroth dilution method

CC[C@H]1OC(=O)[C@H](C)[C@@H](OC(=O)CCNCCCCc2cccnc2)[C@H](C)[C@@H](O[C@@H]2O[C@H](C)C[C@H](N(C)C)[C@H]2O)[C@](C)(OC)C[C@@H](C)/C(=N\OC)[C@H](C)[C@H]2OC(=O)O[C@@]21C
MIC [1]: 1 µg/mL (≈ 1.18 µM) | MBC [2]: > 256 µg/mL | MBC [3]: 256 µg/mL (≈ 302 µM) | MBC [4]: 4 µg/mL (≈ 4.71 µM) | Ratio [5]: 2 | Ratio [6]: 4 | MIC [7]: 128 µg/mL (≈ 151 µM) | MBC [8]: 128 µg/mL (≈ 151 µM) | MBC [9]: 4 µg/mL (≈ 4.71 µM) | MIC [10]: 256 µg/mL (≈ 302 µM) | Ratio [11]: 1 | MBC [12]: 256 µg/mL (≈ 302 µM) | MIC [13]: 2 µg/mL (≈ 2.36 µM) | Ratio [14]: 2 | MIC [15]: 64 µg/mL (≈ 75.4 µM) | MIC [16]: 128 µg/mL (≈ 151 µM) | Ratio [17]: 2

CC[C@H]1OC(=O)[C@H](C)[C@@H](OCC#Cc2ccc(-c3ccccn3)s2)[C@H](C)[C@@H](O[C@@H]2O[C@H](C)C[C@H](N(C)C)[C@H]2O)[C@](C)(OC)C[C@@H](C)/C(=N\OC)[C@H](C)[C@H]2OC(=O)O[C@@]21C
Ratio [18]: 2 | MBC [19]: 8 µg/mL (≈ 9.5 µM) | MIC [1]: 4 µg/mL (≈ 4.75 µM) | MBC [2]: > 256 µg/mL | MBC [4]: 16 µg/mL (≈ 19 µM) | MIC [20]: 4 µg/mL (≈ 4.75 µM) | Ratio [6]: 4 | MIC [7]: > 256 µg/mL | MBC [8]: 64 µg/mL (≈ 76 µM) | MBC [9]: 16 µg/mL (≈ 19 µM) | MIC [10]: 256 µg/mL (≈ 304 µM) | Ratio [11]: 1 | MBC [12]: 256 µg/mL (≈ 304 µM) | MIC [13]: 8 µg/mL (≈ 9.5 µM) | Ratio [14]: 2 | MIC [15]: 8 µg/mL (≈ 9.5 µM) | Ratio [17]: 8

CC[C@H]1OC(=O)[C@H](C)[C@@H](O[C@H]2C[C@@](C)(OC)[C@@H](O)[C@H](C)O2)[C@H](C)[C@@H](O[C@@H]2O[C@H](C)C[C@H](N(C)C)[C@H]2O)[C@](C)(OC)C[C@@H](C)C(=O)[C@H](C)[C@@H](O)[C@]1(C)O [CLARITHROMYCIN]
Ratio [21]: >8 | MIC [22]: > 256 µg/mL | MIC [23]: 4 µg/mL (≈ 5.35 µM) | Ratio [18]: 4 | MBC [19]: 0.125 µg/mL (≈ 0.167 µM) | MIC [1]: 0.06 to 0.064 µg/mL (≈ 0.0802 to 0.0856 µM) | MBC [2]: > 256 µg/mL | MBC [3]: 8 µg/mL (≈ 10.7 µM) | MIC [24]: > 256 µg/mL | MBC [4]: 0.125 to 0.25 µg/mL (≈ 0.167 to 0.334 µM) | MIC [20]: 0.031 µg/mL (≈ 0.0414 µM) | Ratio [5]: 2 | Ratio [6]: 2 - 4 | MIC [7]: 32 µg/mL (≈ 42.8 µM) | MBC [8]: 8 to 64 µg/mL (≈ 10.7 to 85.6 µM) | MBC [9]: 8 to 32 µg/mL (≈ 10.7 to 42.8 µM) | MIC [10]: > 256 µg/mL | MIC [25]: > 256 µg/mL | MIC [26]: 128 µg/mL (≈ 171 µM) | MIC [27]: > 256 µg/mL | MBC [12]: > 256 µg/mL | MIC [13]: 4 µg/mL (≈ 5.35 µM) | MIC [28]: 0.25 µg/mL (≈ 0.334 µM) | Ratio [14]: 2 - 8 | MIC [15]: 1 to 8 µg/mL (≈ 1.34 to 10.7 µM) | MIC [29]: ≤ 0.032 µg/mL | MIC [16]: 4 µg/mL (≈ 5.35 µM) | Ratio [17]: >8
